Calls of active or inactive are those of the source. The calls are words filed in the database; no cut-off is given here.

As usually defined, the IC50 is the concentration at which inhibition is half-maximal.

The target of data set [1] is T1, Nucleotide-binding oligomerization domain-containing protein 1 (Homo sapiens, UniProt Q9Y239).
T1 sequence (Q9Y239 whole entry): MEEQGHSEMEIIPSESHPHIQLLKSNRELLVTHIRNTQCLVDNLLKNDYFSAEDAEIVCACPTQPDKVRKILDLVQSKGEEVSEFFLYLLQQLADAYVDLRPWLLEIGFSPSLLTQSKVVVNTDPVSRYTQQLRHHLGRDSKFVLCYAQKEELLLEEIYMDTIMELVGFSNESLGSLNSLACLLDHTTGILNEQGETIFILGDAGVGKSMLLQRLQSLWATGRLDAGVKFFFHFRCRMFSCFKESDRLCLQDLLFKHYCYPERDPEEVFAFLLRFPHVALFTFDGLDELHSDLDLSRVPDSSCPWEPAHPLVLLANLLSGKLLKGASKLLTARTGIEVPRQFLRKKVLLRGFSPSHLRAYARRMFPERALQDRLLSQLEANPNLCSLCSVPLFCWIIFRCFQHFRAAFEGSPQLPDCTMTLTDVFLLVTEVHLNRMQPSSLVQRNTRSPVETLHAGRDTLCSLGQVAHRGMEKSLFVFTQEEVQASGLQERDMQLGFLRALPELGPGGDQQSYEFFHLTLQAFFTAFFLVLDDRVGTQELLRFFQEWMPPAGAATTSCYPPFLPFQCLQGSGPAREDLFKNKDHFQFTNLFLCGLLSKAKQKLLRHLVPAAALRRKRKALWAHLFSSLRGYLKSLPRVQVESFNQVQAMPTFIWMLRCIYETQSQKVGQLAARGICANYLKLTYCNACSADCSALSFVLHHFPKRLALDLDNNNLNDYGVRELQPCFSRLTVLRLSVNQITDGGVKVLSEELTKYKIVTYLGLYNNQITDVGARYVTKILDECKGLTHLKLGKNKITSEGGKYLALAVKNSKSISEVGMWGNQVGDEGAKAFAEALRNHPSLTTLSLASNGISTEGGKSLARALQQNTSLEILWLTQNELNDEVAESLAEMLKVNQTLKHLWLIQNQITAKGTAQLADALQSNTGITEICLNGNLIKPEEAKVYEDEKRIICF
As to the kind of experiment: Antagonist activity at human NOD1 expressed in HEK293 cells assessed as reduction in C12-iE-DAP-induced NF-kappaB activation preincubated for 1 hr followed by C12-iE-DAP stimulation and measured after 18 hrs by SEAP reporter gene based spectrophotometric analysis. The format is cell-based. A general note: In a reporter assay the amount or activity of a reporter protein is the signal.

Data set [2] has as its system THP-1. As to the kind of experiment: Antagonist activity at NOD in human THP-1 cells assessed as increase in IL-8 secretion at 20 uM. The format is cell-based. In outline: (§1)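 THP-1 cells at 10^6 cells/mL in RPMI 1640 with 10% heat-inactivated FCS, passages 3–12, exposed to 20 µM compound alone (no NOD agonist). IL-8 and TNF-α in cell-free supernatants measured by sandwich ELISA, reported in pg/mL. Detection limits were 15.6 pg/mL for IL-8 and 4 pg/mL for TNF-α. DMSO vehicle control, not above 0.2% final.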

Data set [3] relates to THP-1. As to the kind of experiment: Antagonist activity at NOD2/TLR4 in human THP-1 cells assessed as reduction in MDP/LPS-induced TNF-alpha secretion at 20 uM preincubated for 1 hr followed by MDP/LPS stimulation and measured after 20 hrs by ELISA. It counts as cell-based. The conditions noted are these: filed as antagonist, time 21.0 hrs. In outline: (§2)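 Synergy setting in THP-1 cells: 1 h pre-treatment with 20 µM compound, then 10 µM MDP or C12-iE-DAP plus 1 ng/mL E. coli O127:B8 LPS for 20 h. Supernatant TNF-α by sandwich ELISA, detection limit 4 pg/mL. DMSO vehicle ≤0.2%. Duplicates from three independent experiments, mean ± SD, Dunnett test against agonist+LPS-treated cells.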
On the technique in general: ELISA stands for enzyme-linked immunosorbent assay.

The subject of data set [4] is THP-1. As to the kind of experiment: Antagonist activity at NOD in human THP-1 cells assessed as increase in TNF-alpha secretion at 20 uM. The format is cell-based. An outline of the steps: as §1
Data set [5] concerns HEK293. As to the kind of experiment: Cytotoxicity against human HEK293 cells expressing human NOD1 assessed as reduction in metabolic activity at 20 uM incubated for 18 hrs by MTS assay. The conditions noted are these: hek293, 18 h. The format is ADME, cell-based. An outline of the steps:
(§3)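 HEK-Blue NOD1 or NOD2 cells seeded at 1 × 10^4 cells/well in triplicate. Treated 18 h with 20 µM compound or 0.1% DMSO vehicle. Metabolic activity read by MTS (CellTiter 96 AQueous One) and expressed relative to vehicle control. Mean ± SD of three biological replicates.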
For orientation: Tetrazolium assays rely on reduction of a dye to a coloured formazan, in cell work by metabolically active cells.

Data set [6] deals with T2, Nucleotide-binding oligomerization domain-containing protein 1 (Homo sapiens) (UniProt Q9Y239).
T2 sequence (whole entry): T1 sequence (Q9Y239 whole entry)
As to the kind of experiment: Antagonist activity at NOD1 in human THP-1 cells assessed as reduction in C12-iE-DAP-induced IL-8 secretion at 20 uM preincubated for 1 hr followed by C12-iE-DAP stimulation and measured after 20 hrs by ELISA. It counts as cell-based. The note with it: filed as antagonist, time 21.0 hrs. An outline of the steps:
(§4)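 THP-1 cells at 10^6 cells/mL in 24-well cultures, passages 3–12. Pre-treated 1 h with 20 µM compound, then 10 µM MDP (NOD2) or 10 µM C12-iE-DAP (NOD1) added, 20 h at 37 °C, 5% CO2. Triplicate wells, DMSO ≤0.2% as vehicle control. Supernatant IL-8 by sandwich ELISA, detection limit 15.6 pg/mL. Mean ± SD of duplicates from three independent experiments, Dunnett test.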

Data set [7] addresses T3, Nucleotide-binding oligomerization domain-containing protein 2 (Homo sapiens, UniProt Q9HC29). As to the kind of experiment: Antagonist activity at human NOD2 expressed in HEK293 cells assessed as reduction in MDP-induced NF-kappaB activation preincubated for 1 hr followed by MDP stimulation and measured after 18 hrs by SEAP reporter gene based spectrophotometric analysis. It counts as cell-based. The conditions noted are these: read-out: IC50. In outline: (§5)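 Dose–response in HEK-Blue NOD2 and NOD1 cells (5 × 10^5 cells/mL): 1 h pre-treatment with 0.3125–20 µM antagonist, then 2 µM MDP or 100 nM C12-iE-DAP respectively, 18 h incubation. SEAP absorbance read at 620 nm. IC50 fitted by non-linear regression. Duplicates, three biological replicates, DMSO ≤0.1%.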

The subject of data set [8] is THP-1. As to the kind of experiment: Antagonist activity at NOD1/TLR4 in human THP-1 cells assessed as reduction in C12-iE-DAP/LPS-induced TNF-alpha secretion at 20 uM preincubated for 1 hr followed by C12-iE-DAP/LPS stimulation and measured after 20 hrs by ELISA. The note with it: time 21.0 hrs. The format is cell-based. An outline of the steps:
as §2

The target in data set [9] is T3, Nucleotide-binding oligomerization domain-containing protein 2. As to the kind of experiment: Antagonist activity at NOD2 in human THP-1 cells assessed as reduction in MDP-induced IL-8 secretion at 20 uM preincubated for 1 hr followed by MDP stimulation and measured after 20 hrs by ELISA. It counts as cell-based. The conditions noted are these: filed as antagonist, time 21.0 hrs. In outline: as §4

Data set [10] shares this target. As to the kind of experiment: Antagonist activity at human NOD2 expressed in HEK293 cells assessed as reduction in MDP-induced NF-kappaB activation at 10 uM preincubated for 1 hr followed by MDP stimulation and measured after 18 hrs by SEAP reporter gene based spectrophotometric analysis. The conditions noted are these: filed as antagonist, time 19.0 hrs. The format is cell-based. An outline of the steps: (§6)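 HEK-Blue NOD1 or NOD2 reporter cells (5 × 10^5 cells/mL, passages 7–12) pre-treated 1 h with 10 µM compound. Then 100 nM C12-iE-DAP (NOD1) or 2 µM MDP (NOD2) for 18 h at 37 °C, 5% CO2. Secreted SEAP read at 620 nm. DMSO ≤0.1% vehicle control. Duplicates, three biological replicates.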

Data set [11] addresses T2, Nucleotide-binding oligomerization domain-containing protein 1 (Homo sapiens). As to the kind of experiment: Antagonist activity at human NOD1 expressed in HEK293 cells assessed as reduction in C12-iE-DAP-induced NF-kappaB activation at 10 uM preincubated for 1 hr followed by C12-iE-DAP stimulation and measured after 18 hrs by SEAP reporter gene based spectrophotometric analysis. The conditions noted are these: filed as antagonist, time 19.0 hrs. It counts as cell-based. An outline of the steps: as §6

Data set [12] has as its system THP-1. As to the kind of experiment: Cytotoxicity against human THP-1 cells assessed as […] dehydrogenase leakage at 20 uM incubated for 18 hrs. The conditions noted are these: thp-1, 18 h. The format is cell-based. An outline of the steps: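 THP-1 cells treated 18 h with compound at up to 20 µM. Lactate dehydrogenase released into cell-free supernatant measured with a colorimetric kit, results given as OD.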

The subject of data set [13] is HEK293. As to the kind of experiment: Cytotoxicity against human HEK293 cells expressing human NOD2 assessed as reduction in metabolic activity at 20 uM incubated for 18 hrs by MTS assay. The format is ADME, cell-based. The conditions noted are these: hek293, 18 h. In outline: as §3
The species named for a further data set is Homo sapiens. As to the kind of experiment: Selectivity index, ratio of IC50 for antagonist activity at human NOD1 expressed in HEK293 cells assessed as reduction in […] induced NF-kappaB activation preincubated for 1 hr followed by C12-iE-DAP stimulation and measured after 18 hrs by SEAP reporter gene based spectrophotometric analysis to IC50 for antagonist activity at human NOD2 cells expressed in HEK293 cells assessed as reduction in MDP induced NF-kappaB activation preincubated for 1 hr followed by […] stimulation and measured after 18 hrs by SEAP reporter gene based spectrophotometric analysis. It counts as cell-based. An outline of the steps: as §5

The target of data set [14] is T3, Nucleotide-binding oligomerization domain-containing protein 2. As to the kind of experiment: Antagonist activity at NOD2 in human PBMC assessed as reduction in MDP-induced IL-10 secretion at 20 uM preincubated for 1 hr followed by MDP stimulation and measured after 18 hrs by flow cytometric analysis. The note with it: filed as antagonist, time 19.0 hrs. The format is tissue-based. An outline of the steps:
(§7)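 Human PBMCs from healthy donors, Ficoll density-gradient isolated, 1 × 10^6 cells in RPMI 1640 with 10% heat-inactivated FBS. Pre-treated 1 h with 20 µM compound, then 2 µM MDP. Supernatants taken at 18 h and stored at −80 °C. Cytokines quantified by flow cytometric bead array (Th1/Th2 panel) against recombinant standards, in pg/mL. Mean ± SD from two representative experiments.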

Data set [15] shares this target. As to the kind of experiment: Antagonist activity at NOD2 in human PBMC assessed as reduction in MDP-induced IL-6 secretion at 20 uM preincubated for 1 hr followed by MDP stimulation and measured after 18 hrs by flow cytometric analysis. The format is tissue-based. The note with it: filed as antagonist, time 19.0 hrs. In outline: as §7
Data set [16] has the same target. As to the kind of experiment: Antagonist activity at NOD2 in human PBMC assessed as reduction in MDP-induced TNF-alpha secretion at 20 uM preincubated for 1 hr followed by MDP stimulation and measured after 18 hrs by flow cytometric analysis. It counts as tissue-based. The note with it: filed as antagonist, time 19.0 hrs. An outline of the steps: as §7

T3 sequence (Q9HC29 whole entry, the tested form may be a part): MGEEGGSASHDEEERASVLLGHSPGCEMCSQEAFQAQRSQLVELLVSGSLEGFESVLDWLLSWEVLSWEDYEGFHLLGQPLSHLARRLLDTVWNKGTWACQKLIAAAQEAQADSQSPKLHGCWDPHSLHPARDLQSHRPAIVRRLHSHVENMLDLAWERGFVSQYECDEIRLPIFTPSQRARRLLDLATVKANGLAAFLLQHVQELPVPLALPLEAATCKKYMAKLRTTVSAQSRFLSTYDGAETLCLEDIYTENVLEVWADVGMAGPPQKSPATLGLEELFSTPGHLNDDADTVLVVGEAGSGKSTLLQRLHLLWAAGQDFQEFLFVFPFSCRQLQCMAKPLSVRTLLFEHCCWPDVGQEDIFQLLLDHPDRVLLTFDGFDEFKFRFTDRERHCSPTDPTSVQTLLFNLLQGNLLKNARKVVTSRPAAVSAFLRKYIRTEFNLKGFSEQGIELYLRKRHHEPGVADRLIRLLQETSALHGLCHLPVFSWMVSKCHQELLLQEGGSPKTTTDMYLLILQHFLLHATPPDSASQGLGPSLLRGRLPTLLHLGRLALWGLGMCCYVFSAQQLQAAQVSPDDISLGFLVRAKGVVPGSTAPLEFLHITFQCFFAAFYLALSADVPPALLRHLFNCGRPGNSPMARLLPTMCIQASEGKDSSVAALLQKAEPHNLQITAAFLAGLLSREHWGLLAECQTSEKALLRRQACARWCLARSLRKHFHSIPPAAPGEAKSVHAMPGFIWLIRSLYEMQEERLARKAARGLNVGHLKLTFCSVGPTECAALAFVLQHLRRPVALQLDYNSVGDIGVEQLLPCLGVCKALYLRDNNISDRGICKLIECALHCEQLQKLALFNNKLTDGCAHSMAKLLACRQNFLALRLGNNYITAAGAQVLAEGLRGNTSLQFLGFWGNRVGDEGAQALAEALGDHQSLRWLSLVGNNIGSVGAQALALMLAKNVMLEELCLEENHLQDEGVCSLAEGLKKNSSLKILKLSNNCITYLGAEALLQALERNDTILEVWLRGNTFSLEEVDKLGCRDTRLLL

Turning to `CN(C)c1cccc2c(S(=O)(=O)NCCc3nc4ccccc4n3CC(=O)Nc3ccc4c(c3)CCC4)cccc12`, the IC50 in [1] was found to be 2.68 µM; in [7] it was 6.2 µM. Further, the outcome with THP-1 [2], in the data set with THP-1 [4] and in the data set on THP-1 [8] was inactive. In addition, the result (in the data set with THP-1 [3]; in [6]; in [9]; in data set [10]; in data set [11]) was Active. The Activity entry with HEK293 [5], in the data set with THP-1 [12] and in the data set with HEK293 [13] was “Non-Toxic” each time.
As to `O=C(Cn1c(CCNC(=O)c2ccccc2)nc2ccccc21)Nc1ccc2c(c1)CCC2`, the values for the IC50 in data set [1] and in [7] were 27.6 µM and 6.2 µM, respectively. The Activity result in the data set with HEK293 [5] and in the data set on HEK293 [13] was “Non-Toxic” throughout. Moreover, the outcome in data set [9], in [10] and in data set [11] was Active. Besides, the Ratio IC50 in the data set filed under Homo sapiens came to 4.5.
Consider `O=C(Cn1c(CCNS(=O)(=O)c2ccccc2)nc2ccccc21)Nc1ccc2c(c1)CCC2`, for which the IC50 was determined as 28.2 µM in data set [1] and 5.23 µM in data set [7]. Further, the result in the data set with THP-1 [2], in the data set on THP-1 [4] and in the data set on THP-1 [8] was inactive. For the same compound, the result (with THP-1 [3]; in data set [14]; in data set [15]; in [16]; in [6]; in data set [9]) was Active. In addition, the result in [10] and in data set [11] was Active. Besides, the Activity result in the data set with HEK293 [5], in the data set with THP-1 [12] and with HEK293 [13] was “Non-Toxic” throughout.
As to `O=C(Cn1c(CCCNC(=O)c2ccccc2)nc2ccccc21)Nc1ccc2c(c1)CCC2`, the results for the IC50 in data set [1] and in data set [7] were 17.7 µM and 5.7 µM, respectively. The outcome with THP-1 [2], in the data set on THP-1 [4] and with THP-1 [8] was inactive. Also, the outcome (in the data set with THP-1 [3]; in data set [6]; in [9]; in data set [10]; in [11]) was Active. Moreover, the Activity entry with HEK293 [5], in the data set on THP-1 [12] and in the data set with HEK293 [13] was “Non-Toxic” each time.
